Source: PubChem
T cruzi inh: T. cruzi replication inhibition; T. cruzi beta-gal in NIH3T3, luminescence, 90 h; inhibition, % (concentration not given with the values); actives 1.4% (n = 300,000); AID 1885;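 active means mean inhibition across valid replicates above about 55%, limit read from the data; inconclusive means mean below that limit but half or more replicates reach it; inactive means mean below it, under half of replicates reach it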;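 further: signal also drops with host cell toxicity which is not excluded here; 0% = plate median of DMSO wells and 100% = zero luminescence signal; higher percent means less beta-gal luminescence so fewer parasites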
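System – NIH/3T3 host cells with β-galactosidase reporter T. cruzi · Doses – single 50 nL compound addition per well in DMSO · Reagent – 5000 T. cruzi trypomastigotes/well · Medium – Low-serum DMEM with 2% FBS · Timing – ≥90 h infection period, 3 h prior cell attachment · Evaluation – parasite load inhibition, % · Technique – GalScreen luminescence, 60 min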
KLF5 inhibitor: kruppel-like factor 5 inhibition. DLD-1 KLF5 promoter-luciferase reporter, luminescence. inhibition, % at 5 µM. actives 0.23% (n = 290,000). AID 1700;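 active means inhibition above a per-plate limit of that plate's mean compound inhibition plus 3 SD, cut at about 60% in these data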;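 further: 0% = DMSO wells and 100% = LY294002 at 200 µM; higher means less KLF5 promoter-driven luciferase light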
A1 inh: inhibitors of the anti-apoptotic protein A1, read as caspase activation; MEF A1-2A-BIM cells, Caspase-Glo 3/7 luminescence, 3 h; percent of clofoctol response, vehicle zero; caspase activation, % (no concentration beside the values); AID 2462; actives 0.066% (n = 330,000);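 active means over half of replicate activation scores above 10%, or exactly half above 10 with the replicate mean above 10; inconclusive means replicate mean below 10 yet half the replicates above 10; inactive means over half of replicates below 10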
Beta apoptosis: beta cell apoptosis inhibition; INS-1E cytokine-induced death, ATP luminescence, 48 h; percent of positive-control rescue, neutral wells zero; protection from apoptosis, % (no concentration beside the values); actives 0.8% (n = 300,000); AID 435005;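 active means Every replicate reaches about 75%, or at least half do and their mean reaches it too, limit read from the data; inconclusive means At least half of replicates reach the limit but their mean does not; inactive means Under half of replicates reach the limit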;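 further: 0% = cytokine-treated negative control wells and 100% = positive control rescue; higher means more ATP so stronger rescue from cytokine killing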
HIF activator: HIF pathway transcriptional activation. actives 0.32% (n = 300,000). U2OS HRE-luciferase reporter, luminescence; normalized: DMSO 0%, desferrioxamine 100%. activation, % at 7.5 µM (by protocol). AID 1910;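 active means mean activation of at least 10% of the iron chelator positive control signal, with at least half of replicates also reaching 10%; inconclusive means mean and replicate majority disagree about reaching 10%; inactive means mean and most replicates under 10%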
* hit, by the source's call; ? = inconclusive; . = no result given. Hits are enriched below; roughly 2.3% of the tested compounds scored in any of these assays.

SMILES	T cruzi inh	KLF5 inhibitor	A1 inh	Beta apoptosis	HIF activator
COC(=O)n1c(=O)oc2ccc(S(=O)(=O)N3CCCCC3)cc21	1.9	-6.9	1.1	-4.9	-0.1
Cc1ccc(OCC(=O)N/N=C\c2cccn2C)c([N+](=O)[O-])c1	-17.3	-97.2	-2.5	-4.7	0.9
COc1ccc(CCN2CC(C(=O)NCCc3cccc(F)c3)CCC2=O)cc1 (stereo unspecified)	-1.3	-12.8	.	.	-0.3
CC(C)Nc1ccc(Nc2ccnc3cc4ccccc4cc23)cc1	57.8*	-16.3	-0.8	125.3*	-3.9
Cc1cnccc1CN(C)Cc1cn(C)nc1-c1ccc(Oc2ccccc2)cc1	69.5*	-10.0	0.2	6.3	-0.3
O=C(c1ccc(OC2CCN(CCc3ccccc3)CC2)cc1)N1CCC(CO)CC1	-3.9	-6.0	0.5	1.8	0.5
CCOc1ccc2nc(SCC(=O)Nc3ccc4[nH]c(=O)[nH]c4c3)[nH]c2c1	3.6	.	-0.1	0.5	-0.1
CCN(CC(=O)Nc1ccc2c(c1)OCCO2)CC(=O)Nc1ccc2c(c1)OCO2	5.1	-13.2	0.5	3.1	54.0*
OC(COC(c1ccccc1)c1ccccc1)CN1CCc2ccccc2C1 (stereo unspecified)	2.5	-28.6	-1.0	2.1	0.0
COC1=C(Nc2ccccc2OC)C(=O)c2ccccc2C1=O	-7.2	1.1	1.2	83.3*	-0.6
O=C(NCCCn1ccnc1)c1sc2cccc(F)c2c1Cl	64.0*	-23.7	0.2	4.1	0.3
Cc1ccc(C(=O)NCC(=O)OCC(=O)Nc2ccc3[nH]c(=O)[nH]c3c2)cc1	-9.2	.	0.6	1.9	0.2
CC(=O)Nc1ccc(CN2CCCC(C(=O)c3cccc(C(F)(F)F)c3)C2)cc1 (stereo unspecified)	20.3	-30.4	-0.3	2.2	0.1
CCCCc1c(O)c2ccccc2n(CCCC)c1=O	-5.0	-16.1	-0.2	-5.0	0.3
CCOC(=O)c1c(C)n(C)c2ccc(OCC(O)CNCCc3ccccc3)cc12 (stereo unspecified)	54.7*	-10.4	0.5	-2.8	-19.7
N#C/C(=C\c1ccc([N+](=O)[O-])o1)c1nc2ccccc2[nH]1	48.6	-7.4	0.8	100.1*	1.2
Cc1cccc(NC(=S)N2CCn3cccc3C2c2cccnc2)c1 (stereo unspecified)	11.5	-7.2	0.6	-5.1	1.2
Cc1ccc(CN2CCC(c3cc(-c4cccs4)n[nH]3)CC2)cc1	?	-14.7	-0.5	-5.4	-0.4
CN(C)CCCOc1ccc(Cl)cc1Br	67.6*	0.7	0.5	-7.4	-0.1
CC(C)(C)c1ccc(C(=O)NCCNC(=O)c2ccco2)cc1	-1.5	-9.8	0.2	.	-0.3
C#CCOC(=O)Nc1cccn(Cc2c(Cl)cccc2Cl)c1=O	-5.7	-21.7	-0.1	0.0	2.2
O=c1[nH]ncc(NCCc2ccccc2)c1Cl	-13.2	-0.1	-1.2	2.4	-0.2
CCc1cc2c(=O)c(-c3ccc4c(c3)OCCO4)coc2c(CN2CCCCC2C)c1O (stereo unspecified)	56.5*	-7.7	2.0	6.6	0.0
Oc1ccc(Br)cc1CNc1cccc2cccnc12	5.0	4.8	1.1	99.6*	0.2
C=CCn1c(SCC(=O)c2c(N)n(C)c(=O)n(C)c2=O)nnc1-c1ccoc1C	.	.	0.3	-6.1	.
SMILES	T cruzi inh	KLF5 inhibitor	A1 inh	Beta apoptosis	HIF activator
COc1ccc(-c2cc(C(=O)N3CCN(c4cccc(C)c4C)CC3)c3ccccc3n2)cc1OC	62.3*	.	-0.5	0.1	2.2
COC(=O)C1=CN(Cc2ccc(F)cc2)C=C(C(=O)OC)C1c1cc(OC)c(OC)c(OC)c1	15.9	-19.0	0.0	-1.7	-0.4
COc1cccc2sc(Nc3nnc(-c4cccs4)o3)nc12	65.0*	-8.2	-6.1	67.6	4.7
Cc1ccc2oc(-c3ccc(NC(=O)c4cccnc4)cc3)nc2c1	0.7	-92.5	0.0	85.6*	2.9
Cc1cccc2cc(CN(Cc3cccs3)C(=S)NCC3CCCO3)c(=O)[nH]c12 (stereo unspecified)	6.2	-20.8	-0.2	.	-0.4
COc1cccc(CN2CC(C(=O)NCc3ccc(Cl)s3)CCC2=O)c1 (stereo unspecified)	2.2	24.3	.	.	-1.1
Clc1ccc(C2=C3CCCCn4c(-c5ccccc5)c[n+](c43)C2)cc1	48.5	6.5	1.8	-2.4	-0.8
CCCCCCCCNc1ncnc2ccccc12	25.9	-2.7	-0.4	101.1*	0.1
Cc1c(C(=O)N/N=C/c2ccc(N3CCOCC3)cc2)nc2ccccn12	-2.9	10.2	1.6	2.9	0.6
Cc1ccc(-c2nn(C(C)(C)C)c3ncnc(NS(=O)(=O)c4ccc([N+](=O)[O-])cc4)c23)cc1	56.4*	-1.1	0.6	18.9	-0.3
O=C(COC(=O)Cc1ccc(S(=O)(=O)N2CCOCC2)s1)Nc1ccc(F)cc1F	.	.	-0.4	-3.3	.
O=C(CNC(=O)c1ccccc1Br)N/N=C/c1cc(Br)ccc1O	45.6	-2.9	-0.1	42.8	21.1*
COc1ccc(CNC(=O)C2(CC3CC(c4ccccc4)=NO3)CCNCC2)cc1 (stereo unspecified)	-0.7	.	0.7	-1.7	-0.5
CCOC(=O)c1cc2sccc2n1CC(=O)Nc1ccc(OC)cc1	-14.3	-0.7	-0.6	2.3	36.0*
Brc1ccccc1CN1CCN(Cc2c[nH]c3ccccc23)CC1	6.7	.	2.1	130.1*	-0.7
Cc1ccc(NC(=O)C2CCCN(C(=O)c3ccc(Cl)cc3)C2)cc1S(=O)(=O)N1CCOCC1 (stereo unspecified)	61.8*	7.4	-0.7	4.0	0.1
COC(=O)c1cccc(NS(=O)(=O)c2cccs2)c1C	-9.0	-45.1	0.9	-5.1	0.4
CN(C)S(=O)(=O)c1ccc(Nc2nc(C3CC3)nc3c2nnn3Cc2ccccc2Cl)cc1	52.8	-13.2	-0.2	87.9*	1.0
CC(C)(C)n1nnnc1C(c1cccnc1)N1CCN(c2ccccc2)CC1 (stereo unspecified)	54.9*	-11.6	-0.2	-0.3	-0.1
CCCCN(CC)CCNC(=O)c1cn(C)c(=O)c2c1c1ccccc1n2C	4.8	-21.5	0.9	-4.8	-0.6
Fc1ccc(CN2CC[C@H]3C=CCc4cccc(c43)C2)cc1	.	.	-0.1	-0.6	.
CCc1cccc(NC(=O)CCc2c(C)nn(-c3ccc(N4CCOCC4)nn3)c2C)c1	4.0	-30.2	-0.3	2.5	1.4
Oc1c(C(c2ccccc2Cl)N2CCCC2)ccc2cccnc12 (stereo unspecified)	84.0*	73.3*	0.4	92.0*	59.0*
CCOC(=O)c1ccc(N2C(=O)c3n[nH]c(-c4ccco4)c3C2c2ccc([N+](=O)[O-])cc2)cc1 (stereo unspecified)	35.6	-20.4	0.9	18.5	-0.8
CN1/C(=C\C(=O)Nc2ccc(Br)cc2)C(C)(C)c2ccccc21	2.4	-12.3	0.3	-17.3	-0.1
Cc1ccc(C(=O)NC(=S)N(C)C2CCCCC2)cc1Br	59.9*	-54.0	-0.8	8.0	0.7
Cc1oc(-c2ccc(Cl)cc2)nc1CN1CCC(C(=O)NCCCN2CCOCC2)CC1	25.7	-12.2	-0.3	-9.7	0.2
